Screening data: PubChem BioAssay, several laboratories
The list is not random: actives were taken first. Their share in the collection is about 0.95%.
CSN deneddyl inh: blocks human CSN-mediated cullin deneddylation. actives 0.38% (n = 360,000). AID 651999. Purified CSN, SCF-Nedd8-OG deneddylation, fluorescence polarization. inhibition, % at 12.5 µM. Q92905;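 active = pattern-corrected inhibition above about 35%, with an unprinted fluorescence ratio check between 0.5 and 1.5, limit read from the data, passing the limit was not always enough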;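 also: 0% = enzyme with substrate and 100% = substrate without enzyme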
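Assay system: HEK293T-derived human Csn5 enzyme; quantity: 0.24 nM enzyme; medium: Tris/NaCl/DTT buffer, pH 7.5; also added: substrate SCFSkp2-Nedd8OG, 10 nM; doses: 12.5 µM compound; schedule: 90 min reaction at room temperature; signal: FP; read-out: % inhibition of substrate cleavage by Csn5; benchmarks: substrate-only high control, full reaction low control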
ASAP1 GAP inh: ASAP1 ArfGAP inhibition; Q9ULH1; ASAP1-stimulated ARF1 GTP hydrolysis, GDP FP detection; inhibition, % at 16.5 µM; actives 0.19% (n = 360,000); in the data active = inhibition above about 25%;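 also: 0% = vehicle with enzyme and substrate and 100% = no enzyme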
Target sequence (Q9ULH1 325-724 limits assumed): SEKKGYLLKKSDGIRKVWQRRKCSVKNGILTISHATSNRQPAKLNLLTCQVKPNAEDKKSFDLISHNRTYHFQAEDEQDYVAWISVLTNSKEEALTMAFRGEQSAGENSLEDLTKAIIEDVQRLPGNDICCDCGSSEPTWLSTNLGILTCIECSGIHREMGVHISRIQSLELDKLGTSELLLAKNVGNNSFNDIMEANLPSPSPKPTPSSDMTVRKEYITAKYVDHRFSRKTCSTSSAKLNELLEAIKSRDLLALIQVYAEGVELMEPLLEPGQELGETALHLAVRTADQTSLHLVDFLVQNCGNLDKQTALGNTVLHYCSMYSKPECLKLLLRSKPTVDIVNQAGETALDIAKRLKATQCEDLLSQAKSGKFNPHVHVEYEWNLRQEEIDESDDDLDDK
ARFGAP1 inhibitor: inhibits rat ARF GTPase activating protein 1. Q62848. Arfgap1-stimulated ARF1 GTP hydrolysis, GDP FP detection. inhibition, % at 16.5 µM. actives 0.26% (n = 360,000);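 active = inhibition above a per-plate limit, mean inhibition of low control wells plus 3 SD, cut at about 25% in these data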;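 also: 0% = DMSO wells with enzyme and 100% = wells lacking Arfgap1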
Target sequence (Q62848 1-136 limits assumed): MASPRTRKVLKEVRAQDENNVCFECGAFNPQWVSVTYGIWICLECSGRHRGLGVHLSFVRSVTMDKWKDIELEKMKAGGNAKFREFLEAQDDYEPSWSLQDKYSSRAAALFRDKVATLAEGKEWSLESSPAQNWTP
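system = rat Arfgap1 catalytic domain, aa 1-136 | technique = FP, GDP Alexa 633 tracer displaced from anti-GDP antibody, 620/688 nm | compound = one concentration, 16.5 µM, DMSO 1.26% | medium = HEPES-based buffer, pH 7.5 | timing = compound-enzyme preincubation 20 min, reaction 120 min, detection 60 min, 25 °C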
HNF4A DNA FP: change in binding of human HNF4 alpha to DNA. P41235. HNF4a-FITC DNA binding, fluorescence polarization, 1 h. activity change, % at 10 µM. actives 0.3% (n = 360,000). AID 1224865; in the data active = activity change above about 30%, passing the limit was not always enough
Numbers without * were called inactive; · = no result shown; + = active, no number.

SMILES | CSN deneddyl inh | ASAP1 GAP inh | ARFGAP1 inhibitor | HNF4A DNA FP
COC(=O)c1c(-c2ccc(OC)cc2)c2c(c3c4cc(F)ccc4n(S(=O)(=O)c4ccc(C)cc4)c13)C(=O)N(C)C2 | · | 0 | -5 | ·
c1ccc(-c2nccc(-c3ccc(-n4cnc5ccccc54)cc3)n2)cc1 | 73* | 4 | 8 | -2
CCOC(=O)C(Cc1ccccc1)NC(=O)Cn1nnc(-c2ccccc2)n1 (stereo not drawn) | -4 | -6 | 3 | 39*
O=C1CCCC(=NNC(=O)c2cc3ccccc3cc2O)C1 | 72* | · | · | 129
O=C(NC(Cc1ccccc1)C(=O)N1CCN(c2ccccc2O)CC1)c1ccccc1 (stereo not drawn) | 0 | 8 | -2 | -1
NS(=O)(=O)c1ccc(N/C=C\C(=O)c2ccc(F)cc2)cc1 | -1 | 4 | 23 | 1
Cc1cccc(C)c1NC(=O)CSc1nnc(C)n1CC1CCCO1 (stereo not drawn) | 0 | 2 | 12 | 115*
CC(=O)c1ccc(OCCCC(=O)Nc2cc(S(=O)(=O)N3CCCCC3)ccc2C)cc1 | -2 | -2 | 4 | 4
Nc1nonc1-n1nnc(C(=O)N/N=C/c2ccccc2Cl)c1CN1CCOCC1 | 1 | 3 | 1 | 3
CCOC(=O)c1cc2c(=O)n3ccccc3nc2n(Cc2ccc(Cl)cc2)c1=N | 42* | -4 | 2 | 17
N#CCSc1ccccc1NC(=O)CN1C(=O)C(=O)N(Cc2ccccc2)C1=O | 9 | -12 | -2 | 2
Cc1ccc(C(=O)N/N=C/c2c(O)ccc3ccccc23)cn1 | 23 | 20 | 16 | 45*
Nc1[nH]c(C(=O)c2ccccc2)c(-c2ccccn2)c1C(=O)c1c[nH]c2ccc(F)cc12 | · | 14 | -1 | ·
NC1=C(Br)C(=O)c2ncccc2C1=O | 15 | 28* | 3 | 9
O=C(N/N=C/c1ccc2c(c1)OCO2)c1ccc2c(c1)OCO2 | -1 | 4 | 16 | -1
Cc1cccc(NC(=O)CN2C(=O)N/C(=C/c3ccc(C)s3)C2=O)c1 | 24 | 3 | 3 | 60*
Nc1nccc(NCCSCc2ccccc2)n1 | 13 | 6 | 4 | 3
COc1ccc(-c2noc3c2-c2nc(-c4ccccc4)sc2CC3)cc1 | -2 | -8 | -4 | 3
Cc1cccc(C(=O)OCC(=O)c2ccc3c(c2)NC(=O)CO3)c1 | 0 | -3 | -1 | 7
CC(C)N(C(=O)[C@H]1C[C@H](CC(=O)NCCN2CCOCC2)C(=O)N2CCc3c([nH]c4ccc(Cl)cc34)[C@]12C)C(C)C | -3 | -1 | -20 | 2
Cc1oc(-c2ccc(F)cc2)cc1-c1nn2c(-c3ccoc3C)nnc2s1 | 39* | 11 | 14 | -40
C=CCNC(=O)c1cccc2c1C(=O)c1ccc(N3CCCC3)cc1S2(=O)=O | 36* | 0 | 10 | 65
Cc1ccc(C)n1/N=C1/NC(=O)CS1 | 46* | 15 | 3 | -26
Nc1nc(NCC(=O)O)nc(NC2CCCCC2)c1[N+](=O)[O-] | 1 | 18 | 3 | 46*
COc1cc(O)c(C(C)=O)c(OC)c1 | -4 | -7 | 9 | 1
SMILES | CSN deneddyl inh | ASAP1 GAP inh | ARFGAP1 inhibitor | HNF4A DNA FP
O=c1[nH]c2ccccc2nc1/C=C/c1ccccc1 | -6 | 5 | 20 | -1
NC(=O)c1c(NC(=O)c2ccccc2)sc2c1CCN(Cc1ccccc1)C2 | 46* | -9 | 6 | 66
COC(=O)c1cc2c(c3c4cc(OC)ccc4n(S(=O)(=O)c4ccccc4)c13)C(=O)N(Cc1ccc(C(F)(F)F)cc1)C2 | · | 2 | 14 | ·
CCOC(=O)/C(=C/c1ccc(OC(=O)c2ccncc2)cc1)C(C)=O | 36* | -5 | 0 | -2
Cc1ccc2nc(SCC(=O)Nc3ccc(C)c(Cl)c3)nc(=O)n2c1 | 3 | 0 | 20 | 1
CCCS(=O)(=O)c1c(S(=O)(=O)CCC)c2ccc(C(N)=O)cn2c1C(=O)c1ccc(F)cc1 | 0 | -1 | 2 | 0
O=c1[nH]c2ccccc2nc1/C=C/c1ccc(O)cc1 | 6 | 0 | -7 | 36*
CC(C)Oc1ccc(C(=O)Nc2ccc(N3CCCCC3)cc2)cc1 | -11 | -14 | -3 | 82*
CC1(C)Cc2cccc(OCC(=O)Nc3ccccc3C(F)(F)F)c2O1 | 4 | 5 | 13 | 40*
NC(=O)c1ccccc1NC(=O)c1cccc(C(=O)Nc2ccccc2C(N)=O)n1 | 35* | 11 | 9 | 3
O=C(CN1C(=O)NC2(CCOc3ccccc32)C1=O)c1ccc(F)cc1 (stereo not drawn) | 2 | -11 | 6 | 5
O=C1/C(=C\c2ccc(O)cc2)SC(=S)N1Cc1ccccc1 | 96 | 5 | 24 | 94*
O=C(COc1ccccc1)N[C@@H]1c2ccccc2CC[C@@H]1O | 57* | 5 | 1 | -1
Cc1cc(C(=O)N/N=C/c2ccc(-c3cccc([N+](=O)[O-])c3)o2)n[nH]1 | 4 | 17 | 5 | -1
CC(=O)c1sc(N/N=C\c2ccc(Br)cc2)nc1C | 17 | 9 | 14 | 38*
COc1ccc(OC)c(/C=C2\S/C(=N/NC(=O)c3ccc4ccccc4c3)NC2=O)c1 | 51* | 0 | -8 | 1
Cc1ccc(CCC(=O)Nc2ccc(Br)cc2)o1 | 2 | 4 | 3 | 1
O=C(NCc1ccccc1)C(c1ccc(C(F)(F)F)cc1)n1c(=O)c(-c2ccco2)nc2ccccc21 (stereo not drawn) | 24 | -13 | -12 | 11
COc1cc(OC)c(OC)cc1/C=C1/Cc2ccccc2C1=O | 10 | -5 | -19 | -48
O=c1[nH]c2ccccc2nc1/C=C/c1ccc(F)cc1 | 18 | -4 | -10 | 44*
CSc1nnnn1CCn1nnnc1SC | 51* | 4 | 8 | -5
O=C(NCCc1ccccc1Cl)C1CCC(=O)N(C2CCCCCC2)C1 (stereo not drawn) | 2 | 4 | -2 | 0
Oc1ccccc1-c1cc(-c2ccc3c(c2)OCCO3)n[nH]1 | 4 | 28* | 11 | 0
Nc1nc2ncccc2cc1C(=O)NC1CC1 | · | 1 | 1 | ·
Oc1[nH]c(=S)sc1/C=C1\C(c2ccccc2)=Nc2ccccc21 | 24 | -7 | 8 | 95*
CN(C)c1ccc(C(=O)OCC(=O)N2CCOCC2)cc1 | -5 | 12 | 13 | -3
CCCN1C(=O)/C(=C/c2c(NCCCOC(C)C)nc3c(C)cccn3c2=O)SC1=S | 56* | · | · | 85
Cn1nnnc1SCc1nc2scc(-c3ccc(Cl)cc3)c2c(=O)[nH]1 | 12 | -6 | 0 | 39*
